The values that follow come from ChEMBL document CHEMBL3352339, “Implications of N-capped urea/thiourea and C-capped 3-(1-piperazinyl)-1,2-benzisothiazole with bridging Gly-Val/Phe-Gly-Val-Pro as therapeutic targets” (Eur J Med Chem, 2014).

The structures appear in SMILES notation. In brackets after ≈: the same amount, converted by molar mass. Starred links: 1 amine or outer side, 2 acyl side, 3 side chain; linkers in the order of their positions; H or OH if unused. Residues, ends and D or L forms follow the SMILES beside them. *: point of attachment. Thiocarbamoyl(N-2-FPh) = Fc1ccccc1NC(=S)*; X1 = c1ccc2c(N3CCN(*)CC3)nsc2c1; NH(4-F-phenyl) = Fc1ccc(N*)cc1; Boc = CC(C)(C)OC(=O)*; CO = O=C([*:1])[*:2]

In series [1] the test system is Aspergillus flavus. The series can be described thus: Antifungal activity against Aspergillus flavus at 50 ug/mL incubated for 3 days by agar well diffusion method. The conditions noted are these: 72 h, read-out: IZ. Type of series: functional. A digest of the protocol:
(§1)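 Fungal growth inhibition measured by agar well diffusion, with bavistin as the reference. Records the mean inhibition-zone diameter (mm) around each well.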

The subject of series [2] is Aspergillus niger. The series can be described thus: Antifungal activity against Aspergillus niger at 50 ug/mL incubated for 3 days by agar well diffusion method. Type of series: functional. Particulars: 72 h, read-out: IZ; call rule not given here. The essentials:
as §1
Background: Agar diffusion results depend on both activity and mobility in agar.

The nature of series [3]: Antiglycation activity using bovine serum albumin incubated at 37 degC for 7 days by spectrofluorimetry. Format: physicochemical. A digest of the protocol: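 Glycation of bovine serum albumin, with rutin as the reference standard. IC50 values are averages of triplicate runs.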
The next series addresses Urease (Canavalia ensiformis, UniProt P07374). The experiment in a line: Inhibition of jack bean urease assessed as reduction in ammonia production incubated at 30 degC for 15 mins by indophenol method. A digest of the protocol: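 Inhibition of jack bean urease, with thiourea as the reference standard. IC50 values are the average of triplicate runs.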
Series [4] concerns Staphylococcus. The series can be described thus: Antibacterial activity against Coagulase positive Staphylococcus at 50 ug/mL incubated for 24 hrs by agar well diffusion method. Type of series: functional. Particulars: read-out: IZ. The essentials: (§2)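 Agar well diffusion against the bacterial isolate, with streptomycin as the reference drug. Read-out is the average diameter (mm) of the growth-inhibition zone around the well.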

Series [5] relates to Klebsiella pneumoniae. The experiment in a line: Antibacterial activity against Klebsiella pneumoniae at 50 ug/mL incubated for 24 hrs by agar well diffusion method. Type of series: functional. Particulars: read-out: IZ. A digest of the protocol: as §2
Series [6] is described as follows: Inhibition of sheep stomach parietal cells gastric H+/K+-ATPase activity assessed as reduction in inorganic phosphorus production by Fiske Subbarow's method. Type of series: tissue-based, Ovis aries. The essentials: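 Inhibition of purified H+/K+-ATPase, with omeprazole as the reference. IC50 is the mean of triplicate runs.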
For series [7], the system named is Fusarium verticillioides. The series can be described thus: Antifungal activity against Fusarium moniliforme at 50 ug/mL incubated for 3 days by agar well diffusion method. Type of series: functional. The conditions noted are these: 72 h, read-out: IZ. A digest of the protocol: as §1
Series [8] deals with Xanthomonas oryzae. The experiment in a line: Antibacterial activity against Xanthomonas oryzae at 50 ug/mL incubated for 24 hrs by agar well diffusion method. The conditions noted are these: read-out: IZ. Format: functional.
Series [9] relates to Fusarium oxysporum. The experiment in a line: Antifungal activity against Fusarium oxysporum at 50 ug/mL incubated for 3 days by agar well diffusion method. Format: functional. The conditions noted are these: 72 h, read-out: IZ. A digest of the protocol: as §1
Series [10] deals with Escherichia coli. The experiment in a line: Antibacterial activity against Escherichia coli at 50 ug/mL incubated for 24 hrs by agar well diffusion method. Type of series: functional. The conditions noted are these: read-out: IZ. The essentials:
as §2

In series [11] the test system is Klebsiella pneumoniae. The experiment in a line: Antibacterial activity against Klebsiella pneumoniae incubated for 24 hrs by agar microdilution method. Format: functional.
Series [12] deals with Xanthomonas oryzae. The experiment in a line: Antibacterial activity against Xanthomonas oryzae incubated for 24 hrs by agar microdilution method. Type of series: functional.
For series [13], the system named is Aspergillus niger. The experiment in a line: Antifungal activity against Aspergillus niger incubated for 48 to 72 hrs by agar microdilution method. Type of series: functional. A digest of the protocol: (§3)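 MIC by microdilution against the fungal strain, limited to compounds showing significant zones in the diffusion assay. Bavistin was used as the reference.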

Series [14] deals with Escherichia coli. The experiment in a line: Antibacterial activity against Escherichia coli incubated for 24 hrs by agar microdilution method. Format: functional.
Series [15] deals with Fusarium oxysporum. The series can be described thus: Antifungal activity against Fusarium oxysporum incubated for 48 to 72 hrs by agar microdilution method. Type of series: functional. The essentials:
as §3

In series [16] the test system is Aspergillus flavus. The experiment in a line: Antifungal activity against Aspergillus flavus incubated for 48 to 72 hrs by agar microdilution method. Format: functional. A digest of the protocol:
as §3

Series [17] deals with Fusarium verticillioides. The experiment in a line: Antifungal activity against Fusarium moniliforme incubated for 48 to 72 hrs by agar microdilution method. Format: functional. The essentials: as §3
The test system of series [18] is Staphylococcus. The experiment in a line: Antibacterial activity against Coagulase positive Staphylococcus incubated for 24 hrs by agar microdilution method. Type of series: functional.

Sequence of Urease (P07374 whole entry, the tested form may be a part): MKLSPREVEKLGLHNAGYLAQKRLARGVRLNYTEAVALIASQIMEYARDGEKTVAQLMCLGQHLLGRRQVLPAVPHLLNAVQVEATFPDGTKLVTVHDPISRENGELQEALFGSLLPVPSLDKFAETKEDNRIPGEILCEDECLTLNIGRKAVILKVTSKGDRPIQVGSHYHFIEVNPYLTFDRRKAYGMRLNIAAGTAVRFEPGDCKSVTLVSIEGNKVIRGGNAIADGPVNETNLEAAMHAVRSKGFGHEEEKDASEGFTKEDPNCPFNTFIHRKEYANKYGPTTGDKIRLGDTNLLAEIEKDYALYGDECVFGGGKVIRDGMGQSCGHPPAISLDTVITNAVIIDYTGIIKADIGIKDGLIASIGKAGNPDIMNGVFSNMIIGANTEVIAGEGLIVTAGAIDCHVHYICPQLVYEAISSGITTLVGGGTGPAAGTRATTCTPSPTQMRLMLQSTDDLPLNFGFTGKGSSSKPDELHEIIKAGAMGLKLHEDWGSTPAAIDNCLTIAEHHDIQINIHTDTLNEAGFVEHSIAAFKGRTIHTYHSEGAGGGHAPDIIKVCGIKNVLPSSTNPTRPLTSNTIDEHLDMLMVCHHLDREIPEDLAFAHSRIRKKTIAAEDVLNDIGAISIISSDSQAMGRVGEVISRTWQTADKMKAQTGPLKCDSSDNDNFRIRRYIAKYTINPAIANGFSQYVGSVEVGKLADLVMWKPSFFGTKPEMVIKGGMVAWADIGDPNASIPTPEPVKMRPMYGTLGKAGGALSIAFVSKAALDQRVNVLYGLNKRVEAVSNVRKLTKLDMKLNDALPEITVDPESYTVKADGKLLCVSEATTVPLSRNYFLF

For the molecule `CC(C)[C@H](NC(=O)CNC(=O)OC(C)(C)C)C(=O)NCC(=O)N[C@H](C(=O)N1CCC[C@H]1C(=O)N1CCN(c2nsc3ccccc23)CC1)C(C)C` (Boc-GVGVP-X1), the zone of inhibition at 50 µg/mL in the series with Aspergillus flavus [1] turned out to be 4 mm; in the series on Aspergillus niger [2] it was 5 mm; with Staphylococcus [4], 5 mm; in the series on Klebsiella pneumoniae [5], 40.3 mm; with Fusarium verticillioides [7], 5 mm; with Xanthomonas oryzae [8], 4 mm. In addition, the zone of inhibition at 50 µg/mL with Fusarium oxysporum [9] and in the series on Escherichia coli [10] was 6 mm throughout. Besides, the figures for the IC50 (in series [3]; on Urease; in series [6]) were 250 µM, 295 µM and “Not Active”, respectively.

Turning to `CC(C)[C@H](NC(=O)CNC(=O)Nc1ccc(F)cc1)C(=O)NCC(=O)N[C@H](C(=O)N1CCC[C@H]1C(=O)N1CCN(c2nsc3ccccc23)CC1)C(C)C` ({NH(4-F-phenyl)-CO}-GVGVP-X1), the MIC stood at 11.2 µg/mL (≈ 14.7 µM) with Klebsiella pneumoniae [11]; 10.5 µg in the series with Xanthomonas oryzae [12]; 11.8 µg/mL (≈ 15.3 µM) with Aspergillus niger [13]; 12.8 µg/mL (≈ 16.6 µM) against Escherichia coli [14]; 14.5 µg/mL (≈ 18.9 µM) in the series on Fusarium oxysporum [15]; 14.5 µg/mL (≈ 18.9 µM) in the series with Aspergillus flavus [16]. Besides, the MIC in the series on Fusarium verticillioides [17] came to 13.5 µg/mL (≈ 17.6 µM); in the series with Staphylococcus [18], 13.2 µg/mL (≈ 17.3 µM). For the same molecule, the zone of inhibition at 50 µg/mL in the series on Aspergillus flavus [1] was found to be 32 mm; in the series with Aspergillus niger [2], 33 mm; in the series with Staphylococcus [4], 29 mm; in the series with Fusarium verticillioides [7], 34 mm; in the series on Xanthomonas oryzae [8], 27 mm; with Fusarium oxysporum [9] it was 30 mm. Moreover, in the series on Escherichia coli [10], the zone of inhibition at 50 µg/mL was determined as 30 mm. Moreover, the IC50 (commonly the concentration that inhibits the measured activity by half) in series [3] is 40 µM; on Urease it was 39 µM; in series [6] (read-out: IC50), 78 µM.

With `CC(C)[C@H](NC(=O)CNC(=O)[C@H](Cc1ccccc1)NC(=O)CNC(=S)Nc1ccccc1F)C(=O)N1CCC[C@H]1C(=O)N1CCN(c2nsc3ccccc23)CC1` ({Thiocarbamoyl(N-2-FPh)}-GFGVP-X1), the MIC in the series on Klebsiella pneumoniae [11] is 10.8 µg/mL (≈ 13 µM); with Xanthomonas oryzae [12], 11 µg; with Aspergillus niger [13] it was 12.8 µg/mL (≈ 15.4 µM); with Escherichia coli [14], 11 µg/mL (≈ 13.3 µM); in the series on Fusarium oxysporum [15], 13 µg/mL (≈ 15.7 µM); with Aspergillus flavus [16], 13 µg/mL (≈ 15.7 µM). In addition, the MIC against Fusarium verticillioides [17] is 9.25 µg/mL (≈ 11.1 µM); in the series on Staphylococcus [18] it was 11.2 µg/mL (≈ 13.6 µM). Also, the zone of inhibition at 50 µg/mL stood at 30 mm with Aspergillus flavus [1]; 31 mm in the series on Aspergillus niger [2]; 31 mm in the series with Staphylococcus [4]; 28 mm with Fusarium verticillioides [7]; 31 mm with Xanthomonas oryzae [8]; 31 mm in the series on Fusarium oxysporum [9]. Further, in the series with Escherichia coli [10], the zone of inhibition at 50 µg/mL came to 32 mm. Besides, the results for the IC50 (in [3]; at Urease; in series [6] (read-out: IC50)) were 48 µM, 38 µM and 102 µM, respectively.
